Assay results reported in ChEMBL document CHEMBL1123963, “Conformational preference for the binding of biaryl substrates and inhibitors to the active site of phenylethanolamine N-methyltransferase” (J Med Chem, 1988).

Columns and labels:
[1] = Activity of the substrate is measured as the ratio of 100*Vmax/Km
Procedure, shortened: (§1)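 Bovine adrenal PNMT, purified through the isoelectric precipitation step, was used. The radiochemical assay contained phosphate buffer (pH 8.0), unlabeled AdoMet, [methyl-3H]AdoMet and enzyme, incubated 30 min at 37 °C. It was stopped with borate buffer (pH 10) and extracted into toluene-isoamyl alcohol (7:3). Km and Vmax came from at least five concentrations of the variable substrate; compounds were tested as hydrochloride salts.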

[2] = molecular target: T1, Phenylethanolamine N-methyltransferase (Bos taurus, UniProt P10938); test: In vitro inhibition of compound towards phenylethanolamine N-methyltransferase(PNMT) isolated from bovine adrenal glands
T1 sequence (P10938 whole entry): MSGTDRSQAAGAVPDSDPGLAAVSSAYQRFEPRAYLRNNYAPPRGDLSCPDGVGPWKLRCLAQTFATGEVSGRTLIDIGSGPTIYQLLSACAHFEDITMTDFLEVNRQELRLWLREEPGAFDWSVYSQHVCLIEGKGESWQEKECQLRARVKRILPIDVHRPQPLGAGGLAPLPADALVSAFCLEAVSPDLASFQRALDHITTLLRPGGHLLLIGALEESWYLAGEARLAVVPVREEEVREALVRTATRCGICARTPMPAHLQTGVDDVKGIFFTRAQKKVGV
Procedure, shortened: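 Inhibition was measured on bovine adrenal PNMT partially purified through the isoelectric precipitation step. The radiochemical assay used phosphate buffer (pH 8.0) with unlabeled and [methyl-3H]AdoMet, 30 min at 37 °C. It was quenched with pH 10 borate buffer and extracted into toluene-isoamyl alcohol (7:3). Ki came from at least three inhibitor concentrations with phenylethanolamine as the variable substrate; compounds were tested as hydrochloride salts.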

[3] = substrate: NCC(O)c1cccc2c1Cc1ccccc1-2; test: (§2) In vitro enzyme kinetics (PNMT)of the compound expressed as turnover rate isolated from bovine adrenal glands; procedure, shortened: as §1
[4] = substrate: NCC(O)c1ccc2c(c1)Cc1ccccc1-2; test: as §2; procedure, shortened: as §1
[5] = substrate: NC[C@@H](O)c1ccccc1; test: as §2; procedure, shortened: as §1
[6] = substrate: NCC(O)c1cccc(-c2ccccc2)c1; test: as §2; procedure, shortened: as §1
[7] = substrate: NCC(O)c1ccc(-c2ccccc2)cc1; test: as §2; procedure, shortened: as §1
[8] = substrate: NCC(O)c1cccc2c1Cc1ccccc1-2; test: (§3) In vitro enzyme kinetics (PNMT) of the compound expressed as Michaelis constant isolated from bovine adrenal glands; procedure, shortened: as §1
[9] = substrate: NCC(O)c1ccc2c(c1)Cc1ccccc1-2; test: as §3; procedure, shortened: as §1
[10] = substrate: NC[C@@H](O)c1ccccc1; test: as §3; procedure, shortened: as §1
[11] = substrate: NCC(O)c1ccc(-c2ccccc2)cc1; test: as §3; procedure, shortened: as §1

NCC(O)c1ccc2c(c1)Cc1ccccc1-2 (stereo unspecified)
Ratio [1]: 6.7

NCC(O)c1ccc(-c2ccccc2)cc1 (stereo unspecified)
Ratio [1]: 5.2

CC(N)c1cccc2c1Cc1ccccc1-2 (stereo unspecified)
Ki [2]: 4.14 µM

NCC(O)c1cccc(-c2ccccc2)c1 (stereo unspecified)
Ratio [1]: 0.07

CC(N)c1ccc2c(c1)Cc1ccccc1-2 (stereo unspecified)
Ki [2]: 185 µM

NCC(O)c1cccc2c1Cc1ccccc1-2 (stereo unspecified)
Ratio [1]: 0.015

NC[C@@H](O)c1ccccc1
Ratio [1]: 3.1

B1: Phenylethanolamine N-methyltransferase (Bos taurus), P10938 (protein)
chain: T1 sequence (P10938 whole entry)
Vmax (nM min-1 (mg of protein)-1) [3]: 0.046 | Vmax (nM min-1 (mg of protein)-1) [4]: 1.76 | Vmax (nM min-1 (mg of protein)-1) [5]: 2.2 | Vmax (nM min-1 (mg of protein)-1) [6]: 0.46 | Vmax (nM min-1 (mg of protein)-1) [7]: 4.3 | Km [8]: 297 µM | Km [9]: 26.3 µM | Km [10]: 70 µM | Km [11]: 82 µM
